# Legend:
# Caco-2 [1] = assay: Cytotoxicity against human Caco2 cells assessed as surviving fraction at 10 uM after 24 hrs by MTT assay relative to control; type: functional
# In short: (§1)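 Caco-2 cells were kept as monolayers in RPMI-1640 with 10% FBS, 100 U/mL penicillin and streptomycin, at 37 C in humidified 5% CO2. Cells were treated for 24 h at concentrations spanning […], and viability was read by the colorimetric MTT (Mosmann) method. Percent relative viability and IC50 were fitted in Prism.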
# Caco-2 [2] = assay: Cytotoxicity against human Caco2 cells assessed as cell viability after 24 hrs by MTT assay; type: functional, cell-based; conditions: Caco-2, 24 h; in short: as §1
# Caco-2 [3] = assay: Cytotoxicity against human Caco2 cells assessed as surviving fraction at 100 uM after 24 hrs by MTT assay relative to control; type: functional; in short: as §1
# Caco-2 [4] = assay: Cytotoxicity against human Caco2 cells assessed as surviving fraction at 50 uM after 24 hrs by MTT assay relative to control; type: functional; in short: as §1
# Caco-2 [5] = assay: Cytotoxicity against human Caco2 cells assessed as surviving fraction at 1 uM after 24 hrs by MTT assay relative to control; type: functional; in short: as §1
# Caco-2 [6] = assay: Cytotoxicity against human Caco2 cells assessed as surviving fraction at 25 uM after 24 hrs by MTT assay relative to control; type: functional; in short: as §1
# Caco-2 [7] = assay: Induction of apoptosis in human Caco2 cells assessed as Fas-ligand concentration at 0.3 uM after 24 hrs by FASL-based ELISA (reference value: 20.5 pg/ml); type: functional
# Caco-2 [8] = assay: Induction of apoptosis in human Caco2 cells assessed as caspase-3 concentration at 0.6 uM after 24 hrs by colorimetric analysis (reference value: 0.193 nmol/ml); type: functional
# Caco-2 [9] = assay: Induction of apoptosis in human Caco2 cells assessed as Fas-ligand concentration at 0.6 uM after 24 hrs by FASL-based ELISA (reference value: 20.5 pg/ml); type: functional
# Caco-2 [10] = assay: Induction of apoptosis in human Caco2 cells assessed as Fas-ligand concentration at 0.15 uM after 24 hrs by FASL-based ELISA (reference value: 20.5 pg/ml); type: functional
# Caco-2 [11] = assay: Induction of apoptosis in human Caco2 cells assessed as caspase-3 concentration at 0.3 uM after 24 hrs by colorimetric analysis (reference value: 0.193 nmol/ml); type: functional
# Caco-2 [12] = assay: Induction of apoptosis in human Caco2 cells assessed as caspase-3 concentration at 0.15 uM after 24 hrs by colorimetric analysis (reference value: 0.193 nmol/ml); type: functional
# Caco-2 [13] = assay: Induction of apoptosis in human Caco2 cells assessed as caspase-3 concentration at 100 uM after 24 hrs by colorimetric analysis (reference value: 0.193 nmol/ml); type: functional
# Caco-2 [14] = assay: Induction of apoptosis in human Caco2 cells assessed as Fas-ligand concentration at 63.5 uM after 24 hrs by FASL-based ELISA (reference value: 20.5 pg/ml); type: functional
# Caco-2 [15] = assay: Induction of apoptosis in human Caco2 cells assessed as Fas-ligand concentration at 31.5 uM after 24 hrs by FASL-based ELISA (reference value: 20.5 pg/ml); type: functional
# Caco-2 [16] = assay: Induction of apoptosis in human Caco2 cells assessed as caspase-3 concentration at 62.3 uM after 24 hrs by colorimetric analysis (reference value: 0.193 nmol/ml); type: functional
# Caco-2 [17] = assay: Induction of apoptosis in human Caco2 cells assessed as Fas-ligand concentration at 100 uM after 24 hrs by FASL-based ELISA (reference value: 20.5 pg/ml); type: functional
# Caco-2 [18] = assay: Induction of apoptosis in human Caco2 cells assessed as caspase-3 concentration at 31 uM after 24 hrs by colorimetric analysis (reference value: 0.193 nmol/ml); type: functional
# Caco-2 [19] = assay: Induction of apoptosis in human Caco2 cells assessed as caspase-3 concentration at 62 uM after 24 hrs by colorimetric analysis (reference value: 0.193 nmol/ml); type: functional
# Caco-2 [20] = assay: Induction of apoptosis in human Caco2 cells assessed as caspase-3 concentration at 15 uM after 24 hrs by colorimetric analysis (reference value: 0.193 nmol/ml); type: functional
# Caco-2 [21] = assay: Induction of apoptosis in human Caco2 cells assessed as Fas-ligand concentration at 31 uM after 24 hrs by FASL-based ELISA (reference value: 20.5 pg/ml); type: functional
# In short: (§2)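 Caco-2 cells were grown in RPMI-1640 with 10% FBS, penicillin and streptomycin at 37 C under 5% CO2. Cells were exposed to the test agent for 24 h. Fas-ligand in the cells was then measured with a colorimetric human FASL ELISA kit and reported as pg/mL against an untreated control.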
# Caco-2 [22] = assay: Induction of apoptosis in human Caco2 cells assessed as Fas-ligand concentration at 62 uM after 24 hrs by FASL-based ELISA (reference value: 20.5 pg/ml); type: functional; in short: as §2
# Caco-2 [23] = assay: Induction of apoptosis in human Caco2 cells assessed as Fas-ligand concentration at 15 uM after 24 hrs by FASL-based ELISA (reference value: 20.5 pg/ml); type: functional; in short: as §2
smiles,measurement,setting,value
COc1ccc(-c2onc3nc(Nc4ccc(S(N)(=O)=O)cc4)sc23)cc1,Ratio,Caco-2 [1],0.401
same,IC50,Caco-2 [2],559 nM
same,Ratio,Caco-2 [3],0.228
same,Ratio,Caco-2 [4],0.229
same,Ratio,Caco-2 [5],0.412
same,Ratio,Caco-2 [6],0.317
NS(=O)(=O)c1ccc(NC2=NC(=O)/C(=C/c3ccccc3)S2)cc1,Ratio,Caco-2 [1],0.182
same,Activity,Caco-2 [7],775.2 pg/mL
same,Activity,Caco-2 [8],0.37 nmol/mL
same,IC50,Caco-2 [2],334 nM
same,Activity,Caco-2 [9],706.12 pg/mL
same,Activity,Caco-2 [10],445.2 pg/mL
same,Ratio,Caco-2 [3],0.068
same,Ratio,Caco-2 [4],0.422
same,Activity,Caco-2 [11],0.38 nmol/mL
same,Ratio,Caco-2 [5],0.348
same,Activity,Caco-2 [12],0.43 nmol/mL
same,Ratio,Caco-2 [6],0.133
NS(=O)(=O)c1ccc(Nc2nc3nc(=O)[nH]c(-c4ccc(Cl)cc4)c3s2)cc1,Ratio,Caco-2 [1],0.603
same,IC50,Caco-2 [2],12700 nM
same,Ratio,Caco-2 [3],0.073
same,Ratio,Caco-2 [4],0.156
same,Ratio,Caco-2 [5],0.519
same,Ratio,Caco-2 [6],0.112
COc1ccc(-c2[nH]c(=S)nc3nc(Nc4ccc(S(N)(=O)=O)cc4)sc23)cc1,Ratio,Caco-2 [1],0.344
same,IC50,Caco-2 [2],667 nM
same,Ratio,Caco-2 [3],0.169
same,Ratio,Caco-2 [4],0.186
same,Ratio,Caco-2 [5],0.444
same,Ratio,Caco-2 [6],0.299
NS(=O)(=O)c1ccc(NC2=NC(=O)/C(=C/c3ccc(Cl)cc3)S2)cc1,Ratio,Caco-2 [1],0.314
same,IC50,Caco-2 [2],667 nM
same,Ratio,Caco-2 [3],0.153
same,Ratio,Caco-2 [4],0.086
same,Ratio,Caco-2 [5],0.285
same,Ratio,Caco-2 [6],0.113
NS(=O)(=O)c1ccc(Nc2nc3noc(-c4ccccc4)c3s2)cc1,Ratio,Caco-2 [1],0.335
same,IC50,Caco-2 [2],669 nM
same,Ratio,Caco-2 [3],0.456
same,Ratio,Caco-2 [4],0.295
same,Ratio,Caco-2 [5],0.442
same,Ratio,Caco-2 [6],0.304
COc1ccc(-c2[nH]c(=O)nc3nc(Nc4ccc(S(N)(=O)=O)cc4)sc23)cc1,Ratio,Caco-2 [1],0.362
same,IC50,Caco-2 [2],667 nM
same,Ratio,Caco-2 [3],0.167
same,Ratio,Caco-2 [4],0.257
same,Ratio,Caco-2 [5],0.477
same,Ratio,Caco-2 [6],0.473
COc1ccc(/C=C2\SC(Nc3ccc(S(N)(=O)=O)cc3)=NC2=O)cc1,Ratio,Caco-2 [1],0.179
same,IC50,Caco-2 [2],1330 nM
same,Ratio,Caco-2 [3],0.485
same,Ratio,Caco-2 [4],0.416
same,Ratio,Caco-2 [5],0.281
same,Ratio,Caco-2 [6],0.466
NS(=O)(=O)c1ccc(Nc2nc3noc(-c4ccc(Cl)cc4)c3s2)cc1,Ratio,Caco-2 [1],0.248
same,Activity,Caco-2 [7],147.5 pg/mL
same,Activity,Caco-2 [8],0.407 nmol/mL
same,IC50,Caco-2 [2],333 nM
same,Activity,Caco-2 [9],312.2 pg/mL
same,Activity,Caco-2 [10],111.3 pg/mL
same,Ratio,Caco-2 [3],0.197
same,Ratio,Caco-2 [4],0.202
same,Activity,Caco-2 [11],0.409 nmol/mL
same,Ratio,Caco-2 [5],0.319
same,Activity,Caco-2 [12],0.366 nmol/mL
same,Ratio,Caco-2 [6],0.219
NS(=O)(=O)c1ccc(Nc2nc3nc(=S)[nH]c(-c4ccccc4)c3s2)cc1,Ratio,Caco-2 [1],0.223
same,Activity,Caco-2 [7],165.7 pg/mL
same,Activity,Caco-2 [8],0.364 nmol/mL
same,IC50,Caco-2 [2],333 nM
same,Activity,Caco-2 [9],307.5 pg/mL
same,Activity,Caco-2 [10],115.5 pg/mL
same,Ratio,Caco-2 [3],0.135
same,Ratio,Caco-2 [4],0.223
same,Activity,Caco-2 [11],0.34 nmol/mL
same,Ratio,Caco-2 [5],0.304
same,Activity,Caco-2 [12],0.35 nmol/mL
same,Ratio,Caco-2 [6],0.234
NS(=O)(=O)c1ccc(Nc2nc3nc(=S)[nH]c(-c4ccc(Cl)cc4)c3s2)cc1,Ratio,Caco-2 [1],0.456
same,Activity,Caco-2 [7],309.4 pg/mL
same,Activity,Caco-2 [8],0.37 nmol/mL
same,IC50,Caco-2 [2],333 nM
same,Activity,Caco-2 [9],641.8 pg/mL
same,Activity,Caco-2 [10],312.4 pg/mL
same,Ratio,Caco-2 [3],0.276
same,Ratio,Caco-2 [4],0.339
same,Activity,Caco-2 [11],0.366 nmol/mL
same,Ratio,Caco-2 [5],0.433
same,Activity,Caco-2 [12],0.404 nmol/mL
same,Ratio,Caco-2 [6],0.338
NS(=O)(=O)c1ccc(Nc2nc3nc(=O)[nH]c(-c4ccccc4)c3s2)cc1,Ratio,Caco-2 [1],0.237
same,IC50,Caco-2 [2],334 nM
same,Ratio,Caco-2 [3],0.227
same,Ratio,Caco-2 [4],0.229
same,Ratio,Caco-2 [5],0.371
same,Ratio,Caco-2 [6],0.285
COc1cccc2c1C(=O)c1c(O)c3c(c(O)c1C2=O)C[C@@](O)(C(=O)CO)C[C@@H]3O[C@H]1C[C@H](N)[C@H](O)[C@H](C)O1 [DOXORUBICIN],Ratio,Caco-2 [1],0.597
same,Activity,Caco-2 [13],0.272 nmol/mL
same,IC50,Caco-2 [2],63300 nM
same,Activity,Caco-2 [14],56.41 pg/mL
same,Ratio,Caco-2 [3],0.343
same,Ratio,Caco-2 [4],0.552
same,Activity,Caco-2 [15],41.65 pg/mL
same,Activity,Caco-2 [16],0.26 nmol/mL
same,Ratio,Caco-2 [5],0.814
same,Activity,Caco-2 [17],95.8 pg/mL
same,Activity,Caco-2 [18],0.251 nmol/mL
same,Ratio,Caco-2 [6],0.663
O=c1[nH]cc(F)c(=O)[nH]1 [FLUOROURACIL],Activity,Caco-2 [19],0.73 nmol/mL
same,Ratio,Caco-2 [1],0.31
same,Activity,Caco-2 [20],0.92 nmol/mL
same,IC50,Caco-2 [2],31000 nM
same,Ratio,Caco-2 [3],0.254
same,Ratio,Caco-2 [4],0.525
same,Activity,Caco-2 [21],140.1 pg/mL
same,Ratio,Caco-2 [5],0.405
same,Activity,Caco-2 [22],66.2 pg/mL
same,Activity,Caco-2 [18],0.8 nmol/mL
same,Activity,Caco-2 [23],287.7 pg/mL
same,Ratio,Caco-2 [6],0.325

# Reference: ChEMBL document CHEMBL4052636, “Design, synthesis and biological evaluation of some novel sulfonamide derivatives as apoptosis inducers” (Eur J Med Chem, 2017)
